Series [1] deals with T1, Potassium voltage-gated channel subfamily KQT member 1 (Homo sapiens, UniProt P51787).
T1 sequence (P51787 whole entry): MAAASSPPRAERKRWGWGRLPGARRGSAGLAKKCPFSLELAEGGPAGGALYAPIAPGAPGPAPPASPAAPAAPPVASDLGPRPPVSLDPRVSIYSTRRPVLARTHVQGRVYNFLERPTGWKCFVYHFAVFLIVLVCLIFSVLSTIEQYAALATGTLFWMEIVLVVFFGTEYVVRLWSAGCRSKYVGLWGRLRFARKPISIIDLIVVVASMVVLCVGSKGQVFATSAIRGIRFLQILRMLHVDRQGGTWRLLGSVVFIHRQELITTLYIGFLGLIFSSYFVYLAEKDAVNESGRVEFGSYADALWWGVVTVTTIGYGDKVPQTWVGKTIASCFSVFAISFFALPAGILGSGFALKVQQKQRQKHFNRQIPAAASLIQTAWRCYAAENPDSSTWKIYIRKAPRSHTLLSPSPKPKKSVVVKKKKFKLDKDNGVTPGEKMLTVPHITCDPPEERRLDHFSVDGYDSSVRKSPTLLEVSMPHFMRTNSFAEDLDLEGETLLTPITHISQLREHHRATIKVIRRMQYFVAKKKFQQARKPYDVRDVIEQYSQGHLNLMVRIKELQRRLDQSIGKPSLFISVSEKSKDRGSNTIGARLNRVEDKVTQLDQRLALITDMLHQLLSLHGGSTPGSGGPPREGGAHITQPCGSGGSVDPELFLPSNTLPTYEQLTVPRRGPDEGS
The experiment in a line: Activation of Kv7.1 channel expressed in CHO cells assessed as depolarization-induced […] after 3 mins by patch clamp assay. It counts as cell-based. The gist of the method:
(§1)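 CHO cells stably expressing KCNQ1 were run by perforated (amphotericin B, 50 µg/ml) population patch clamp in pH 7.4 HEPES extracellular solution. Cells were held at −80 mV and stepped to +40 mV for 2000 ms. Current at the end of the step was taken before and after 3 min of compound, as percent change. Wells needed >30 MΩ seal and 0.6–0.8 nA minimum current. EC50s came from 8-point, threefold dilutions in duplicate.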

In series [2] the target is T1, Potassium voltage-gated channel subfamily KQT member 1. The experiment in a line: Activation of Kv7.1 channel expressed in CHO cells assessed as depolarization-induced […] after 3 mins by patch clamp assay relative to control. It counts as cell-based. The following applies: 0.05 h, read-out: %max. In a few lines: as §1
(The patch-clamp technique gives a direct electrical read-out from membranes.)

A short description of series [3]: Intrinsic clearance in human liver microsomes. The following applies: read-out: CLH. The series is classed as ADME, Microsome. The gist of the method:
(§2)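 Intrinsic clearance was measured in hepatic microsomes, and the data were used to predict hepatic clearance (CL_HEP).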
For orientation: Liver microsomes are vesicles of endoplasmic reticulum, rich in cytochrome P450 enzymes.

Series [4] can be described thus: Intrinsic clearance in rat liver microsomes. It counts as ADME, Microsome. The following applies: read-out: CLH. The gist of the method: as §2
Series [5] concerns Liver microsomes. In words: Drug metabolism in human liver microsomes assessed as methoxy-O-demethylation by mass spectrophotometry. The series is classed as ADME, Microsome. The gist of the method: (§3)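 In vitro biotransformation in liver microsomes was examined, with primary metabolic pathways identified by mass spectrometry.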
Series [6] concerns the target Sodium-dependent dopamine transporter (Homo sapiens) (UniProt Q01959). In words: Inhibition of human DAT at 10 uM. The gist of the method:
(§4)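 The Lead Profiling binding panel (68 GPCRs, ion channels and transporters) was run at a single point, reading percent inhibition.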

In series [7] the test system is Plasma. In words: Fraction unbound in rat plasma. It counts as ADME, cell-free. In a few lines:
(§5)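 Plasma protein binding was measured by rapid equilibrium dialysis, giving the unbound fraction.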

In series [8] the target is Potassium voltage-gated channel subfamily KQT member 2 (Homo sapiens, UniProt O43526). The experiment in a line: Activation of KCNQ2 channel expressed in CHO cells assessed as depolarization-induced […] after 3 mins by patch clamp assay relative to control. The series is classed as cell-based.
The test system of series [9] is Liver microsomes. In words: Drug metabolism in human liver microsomes assessed as tolyl-oxidation by mass spectrophotometry. The series is classed as ADME, Microsome. In a few lines: as §3
For series [10], the target named is T2, Adenosine receptor A3 (Homo sapiens) (UniProt P0DMS8).
T2 sequence (whole entry): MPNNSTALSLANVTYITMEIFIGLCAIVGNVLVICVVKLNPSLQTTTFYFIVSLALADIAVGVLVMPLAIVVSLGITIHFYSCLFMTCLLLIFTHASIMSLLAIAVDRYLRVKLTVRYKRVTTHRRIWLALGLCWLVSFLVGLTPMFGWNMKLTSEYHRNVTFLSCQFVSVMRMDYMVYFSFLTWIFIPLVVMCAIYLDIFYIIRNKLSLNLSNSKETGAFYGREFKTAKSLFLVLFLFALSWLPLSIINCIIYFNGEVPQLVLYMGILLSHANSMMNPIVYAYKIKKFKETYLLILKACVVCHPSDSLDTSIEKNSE
The experiment in a line: Inhibition of human adenosine A3 receptor at 10 uM. The gist of the method: as §4

Series [11] relates to Liver microsomes. In words: Drug metabolism in rat liver microsomes assessed as methoxy-O-demethylation by mass spectrophotometry. It counts as ADME, Microsome. In a few lines:
as §3

For series [12], the target named is Cannabinoid receptor 1 (Homo sapiens) (UniProt P21554). The experiment in a line: Inhibition of human CB1 receptor at 10 uM. In a few lines:
as §4

Series [13] concerns the target 5-hydroxytryptamine receptor 2B (Homo sapiens) (UniProt P41595). In words: Inhibition of human 5HT2B receptor at 10 uM. In a few lines:
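Commercial lead-profiling binding panel of up to 68 GPCRs, ion channels and transporters; percent inhibition measured at a single concentration of 10 µM.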

Series [14] concerns Plasma. In words: Fraction unbound in human plasma. The series is classed as ADME, cell-free. The gist of the method:
as §5

The subject of series [15] is Liver microsomes. The experiment in a line: Drug metabolism in rat liver microsomes assessed as tolyl-oxidation by mass spectrophotometry. It counts as ADME, Microsome. The gist of the method: as §3
The target of series [16] is T3, Potassium voltage-gated channel subfamily KQT member 4 (Homo sapiens, UniProt P56696).
T3 sequence (P56696 whole entry): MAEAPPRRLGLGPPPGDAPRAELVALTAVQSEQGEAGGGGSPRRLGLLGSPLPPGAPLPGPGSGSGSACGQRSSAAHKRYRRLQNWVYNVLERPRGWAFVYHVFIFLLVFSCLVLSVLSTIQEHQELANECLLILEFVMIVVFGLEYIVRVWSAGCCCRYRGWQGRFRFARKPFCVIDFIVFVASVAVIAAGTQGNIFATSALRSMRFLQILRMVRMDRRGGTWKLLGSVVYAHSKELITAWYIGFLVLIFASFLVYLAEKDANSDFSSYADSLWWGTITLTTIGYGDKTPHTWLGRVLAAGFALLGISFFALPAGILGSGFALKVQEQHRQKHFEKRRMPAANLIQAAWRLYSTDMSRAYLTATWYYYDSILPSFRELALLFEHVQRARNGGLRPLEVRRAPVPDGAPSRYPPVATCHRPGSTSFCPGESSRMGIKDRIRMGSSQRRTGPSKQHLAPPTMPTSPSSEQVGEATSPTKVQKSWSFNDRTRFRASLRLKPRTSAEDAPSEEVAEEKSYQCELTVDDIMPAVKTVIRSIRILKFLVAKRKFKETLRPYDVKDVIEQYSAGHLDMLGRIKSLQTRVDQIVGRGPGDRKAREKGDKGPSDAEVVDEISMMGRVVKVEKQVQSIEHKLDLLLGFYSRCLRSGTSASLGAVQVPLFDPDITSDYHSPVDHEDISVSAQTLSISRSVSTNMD
The experiment in a line: Activation of KCNQ4 channel expressed in CHO cells assessed as depolarization-induced […] after 3 mins by patch clamp assay relative to control. It counts as cell-based. In a few lines:
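KCNQ4-expressing CHO cells were measured on the same perforated population patch-clamp platform. Cells were held at −70 mV and depolarized to +40 mV, with step current measured at +40 mV before and after 3 min of compound. Effect was calculated as percent change from the pre-compound current in the same well. The 8-point, threefold concentration series was run in duplicate.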

Some results are limits rather than exact numbers.

Sequence of 5-hydroxytryptamine receptor 2B (Homo sapiens) (P41595 whole entry): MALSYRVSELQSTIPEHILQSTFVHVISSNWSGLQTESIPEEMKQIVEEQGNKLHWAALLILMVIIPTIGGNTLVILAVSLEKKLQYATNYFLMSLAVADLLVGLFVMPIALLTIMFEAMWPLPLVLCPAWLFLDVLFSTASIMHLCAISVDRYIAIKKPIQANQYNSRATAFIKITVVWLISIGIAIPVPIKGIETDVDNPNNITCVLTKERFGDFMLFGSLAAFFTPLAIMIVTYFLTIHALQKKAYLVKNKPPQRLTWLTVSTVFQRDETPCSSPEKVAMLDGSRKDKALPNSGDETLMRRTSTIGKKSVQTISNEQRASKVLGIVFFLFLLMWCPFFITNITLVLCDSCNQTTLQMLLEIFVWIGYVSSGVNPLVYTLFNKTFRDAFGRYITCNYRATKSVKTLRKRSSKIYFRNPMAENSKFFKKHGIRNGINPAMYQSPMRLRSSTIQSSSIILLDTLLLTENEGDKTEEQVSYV
Sequence of Potassium voltage-gated channel subfamily KQT member 2 (O43526 whole entry): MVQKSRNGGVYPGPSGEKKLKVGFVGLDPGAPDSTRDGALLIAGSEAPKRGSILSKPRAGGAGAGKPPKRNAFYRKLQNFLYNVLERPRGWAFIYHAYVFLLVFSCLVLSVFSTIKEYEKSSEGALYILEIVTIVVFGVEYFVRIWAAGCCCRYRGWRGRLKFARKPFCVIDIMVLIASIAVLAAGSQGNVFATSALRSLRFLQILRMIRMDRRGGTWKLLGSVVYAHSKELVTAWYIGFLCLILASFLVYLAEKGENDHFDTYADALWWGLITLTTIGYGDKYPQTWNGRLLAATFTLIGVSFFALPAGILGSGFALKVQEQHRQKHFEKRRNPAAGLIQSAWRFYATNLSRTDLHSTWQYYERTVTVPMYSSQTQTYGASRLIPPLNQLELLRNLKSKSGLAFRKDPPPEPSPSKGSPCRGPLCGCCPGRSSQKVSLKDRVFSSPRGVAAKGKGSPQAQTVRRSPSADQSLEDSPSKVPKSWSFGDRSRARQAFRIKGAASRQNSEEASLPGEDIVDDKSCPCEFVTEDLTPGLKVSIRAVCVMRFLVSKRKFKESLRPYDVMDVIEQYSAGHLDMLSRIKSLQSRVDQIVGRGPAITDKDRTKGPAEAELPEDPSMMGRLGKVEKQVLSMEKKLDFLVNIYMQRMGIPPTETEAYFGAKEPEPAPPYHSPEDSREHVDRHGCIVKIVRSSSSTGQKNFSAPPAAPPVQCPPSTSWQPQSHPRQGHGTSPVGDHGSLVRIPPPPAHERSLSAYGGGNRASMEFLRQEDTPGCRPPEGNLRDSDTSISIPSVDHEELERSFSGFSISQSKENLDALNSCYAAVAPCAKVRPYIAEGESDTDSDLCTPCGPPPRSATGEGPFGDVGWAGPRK
Sequence of Cannabinoid receptor 1 (Homo sapiens) (P21554 whole entry): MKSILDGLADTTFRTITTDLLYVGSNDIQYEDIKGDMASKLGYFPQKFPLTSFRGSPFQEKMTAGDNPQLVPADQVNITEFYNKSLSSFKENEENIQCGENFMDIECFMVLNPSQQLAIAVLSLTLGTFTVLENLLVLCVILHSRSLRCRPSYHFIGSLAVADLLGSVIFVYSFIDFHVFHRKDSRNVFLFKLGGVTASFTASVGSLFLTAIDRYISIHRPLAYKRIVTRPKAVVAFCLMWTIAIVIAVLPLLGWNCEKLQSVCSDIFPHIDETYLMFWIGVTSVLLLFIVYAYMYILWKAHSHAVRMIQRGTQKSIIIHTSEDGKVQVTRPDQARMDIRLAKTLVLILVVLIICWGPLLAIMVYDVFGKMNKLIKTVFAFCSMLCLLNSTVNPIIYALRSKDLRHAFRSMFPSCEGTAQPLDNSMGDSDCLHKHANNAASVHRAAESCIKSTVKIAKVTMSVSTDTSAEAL
Sequence of Sodium-dependent dopamine transporter (Homo sapiens) (Q01959 whole entry): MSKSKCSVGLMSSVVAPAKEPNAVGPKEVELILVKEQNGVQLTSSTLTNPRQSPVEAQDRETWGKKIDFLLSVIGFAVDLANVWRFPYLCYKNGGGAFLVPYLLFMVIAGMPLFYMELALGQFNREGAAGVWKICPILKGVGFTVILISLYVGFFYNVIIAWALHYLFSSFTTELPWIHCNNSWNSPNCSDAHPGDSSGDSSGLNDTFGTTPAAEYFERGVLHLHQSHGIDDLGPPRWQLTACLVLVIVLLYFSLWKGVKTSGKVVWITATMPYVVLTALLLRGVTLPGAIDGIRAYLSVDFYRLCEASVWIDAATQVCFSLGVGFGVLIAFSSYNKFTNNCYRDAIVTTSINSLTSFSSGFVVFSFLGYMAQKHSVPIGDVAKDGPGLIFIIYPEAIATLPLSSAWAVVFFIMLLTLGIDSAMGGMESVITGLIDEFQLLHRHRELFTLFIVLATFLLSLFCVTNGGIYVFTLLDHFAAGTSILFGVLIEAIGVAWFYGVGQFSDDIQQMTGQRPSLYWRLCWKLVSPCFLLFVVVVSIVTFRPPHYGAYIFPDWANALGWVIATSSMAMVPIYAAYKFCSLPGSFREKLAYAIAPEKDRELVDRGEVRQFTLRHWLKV

As usually defined, the EC50 is the concentration needed to bring the measured effect to its halfway point. With `COc1ccc(-c2csc(NC(=O)[C@@H]3CCCCN3S(=O)(=O)c3ccccc3)n2)cc1`, the concentration for a half-maximal effect (EC50) in [1] is above 30000 nM.
Take `COc1ccc(-c2csc(NC(=O)[C@H]3CCCCN3S(=O)(=O)c3ccc4c(c3)OCO4)n2)cc1`: in series [2], the Emax is 178%. In series [1], the 50% effective concentration (EC50) turned out to be 780 nM.
Taken in the same sequence, the figures for `COc1ccc(-c2csc(NC(=O)C3CCCCN3S(=O)(=O)c3ccccc3)n2)cc1` (racemic) were 285% and 1690 nM.
As for `O=C(Nc1nc(-c2ccc(OC(F)(F)F)cc2)cs1)[C@H]1CCCCN1S(=O)(=O)c1ccc(OC(F)(F)F)cc1`, the CLint scaled in series [3] worked out at 7.9 mL/min/kg; in series [4] it was 20.6 mL/min/kg. In series [1] (human, cho, 0.05 h), the Activity entry was “Not Active”.
As a reminder, the inhibition is the relative decrease from the control value, in per cent. With `COc1ccc(-c2csc(NC(=O)[C@H]3CCCCN3S(=O)(=O)c3ccc(C)cc3)n2)cc1`, the Drug metabolism entry with Liver microsomes [5], with Liver microsomes [9], with Liver microsomes [11] and with Liver microsomes [15] was “Active” in each case. For the same molecule, the inhibition in series [6] was 54%; in series [10], 73%; in series [12], 97%; in series [13], 66%. For the same molecule, the CLint scaled in [3] is 18 mL/min/kg; in [4], 64.7 mL/min/kg. Also, the Fu was 0.7% in the series on Plasma [7] and 0.6% with Plasma [14]. Also, the EC50 in series [8] and in [16] was above 30000 nM each time.
For `COc1ccc(-c2csc(NC(=O)[C@H]3CCCCN3S(=O)(=O)c3ccccc3)n2)cc1`, in series [2], the Emax came out at 359%. Moreover, the EC50 in series [1] came to 1470 nM.

The values above are taken from ChEMBL document CHEMBL2069205 (Bioorg Med Chem Lett, 2012).
